The subject of one test is Clostridium perfringens. Description: In vitro antibacterial activity against Clostridium perfringens CP 3-1. The format is functional.
Another test relates to Enterococcus faecalis. Briefly: In vitro antibacterial activity was tested for Streptococcus faecalis MGH-2. The format is functional. In a few lines:
(§1)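 Microtitration (microdilution) MIC determination in μg/mL against a panel of Gram-positive, Gram-negative and anaerobic organisms. Values come from duplicate or triplicate experiments and are stated accurate to ±50%.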

A further test relates to Clostridioides difficile. Description: In vitro antibacterial activity was tested for Clostridium diff CD1-1. It counts as functional.
In the next test the test system is Streptococcus pyogenes. Description: In vitro antibacterial activity was tested for Streptococcus pyogenes C203. It counts as functional. In a few lines:
as §1

Test [1] has as its system Staphylococcus aureus. Description: In vitro antibacterial activity was tested for Staphylococcus aureus UC-76. The format is functional. Summed up: as §1
Test [2] relates to Escherichia coli. Description: In vitro antibacterial activity was tested for Escherichia coli Vogel. The format is functional. Summed up:
as §1

The subject of a further test is Klebsiella pneumoniae. Briefly: In vitro antibacterial activity was tested for Klebsiella pneumoniae MGH-2. The format is functional. In a few lines:
as §1

In the next test the test system is Streptococcus pneumoniae. Description: In vitro antibacterial activity was tested for Streptococcus pneumoniae SV-1. It counts as functional. In a few lines:
as §1

The next test concerns Enterobacter cloacae. Description: In vitro antibacterial activity was tested for Enterobacter cloacae HA2646. The format is functional.
The subject of test [3] is Escherichia coli. Description: In vitro antibacterial activity was tested for Escherichia coli H560. It counts as functional. In a few lines:
as §1

The subject of the next test is Pseudomonas aeruginosa. Briefly: In vitro antibacterial activity was tested for Pseudomonas aeruginosa UI-18. It counts as functional. In a few lines:
as §1

For another test, the system named is Bacteroides fragilis. Briefly: In vitro antibacterial activity against Bacteroides fragilis BFA. It counts as functional. Summed up:
as §1

The subject of a further test is Providencia rettgeri. Briefly: In vitro antibacterial activity was tested for Providencia rettgeri H1771. It counts as functional. In a few lines:
as §1

The subject of test [4] is Staphylococcus aureus. Briefly: In vitro antibacterial activity was tested for Staphylococcus aureus H228. The format is functional. Summed up: as §1
Another test deals with Cutibacterium acnes. Description: In vitro antibacterial activity was tested for Propion acnes PA5-1. It counts as functional. In a few lines: as §1
Test [5] concerns Peptoniphilus asaccharolyticus. Briefly: In vitro antibacterial activity was tested for Pepto asac PA 3-1. The format is functional. Summed up:
as §1

The subject of a further test is V79. Briefly: Clonogenic cytotoxicity against Chinese hamster V-79 cells. The format is functional, cell-based. Conditions: Cricetulus griseus.

Molecules are shown by their SMILES. Converted amounts (≈) assume the structure as drawn.

In the case of `COc1c(N2CC[C@@H](N)C2)c(F)cc2c(=O)c(C(=O)O)cn(C3CC3)c12`, the MIC stood at 0.5 µg/mL (≈ 1.38 µM) in the test with Clostridium perfringens; 0.05 µg/mL (≈ 0.138 µM) in the test with Enterococcus faecalis; 0.8 µg/mL (≈ 2.21 µM) in the test with Clostridioides difficile; 0.05 µg/mL (≈ 0.138 µM) in the test on Streptococcus pyogenes; 0.025 µg/mL (≈ 0.0692 µM) in the test on Staphylococcus aureus [1]; 0.025 µg/mL (≈ 0.0692 µM) against Escherichia coli [2]. Also, the MIC came to 0.025 µg/mL (≈ 0.0692 µM) against Klebsiella pneumoniae; 0.05 µg/mL (≈ 0.138 µM) in the test on Streptococcus pneumoniae; 0.025 µg/mL (≈ 0.0692 µM) against Enterobacter cloacae; 0.025 µg/mL (≈ 0.0692 µM) in the test with Escherichia coli [3]; 0.8 µg/mL (≈ 2.21 µM) with Pseudomonas aeruginosa; 0.4 µg/mL (≈ 1.11 µM) against Bacteroides fragilis. Besides, the MIC against Providencia rettgeri was 0.05 µg/mL (≈ 0.138 µM); in the test with Staphylococcus aureus [4] it was 0.05 µg/mL (≈ 0.138 µM); with Cutibacterium acnes, 0.2 µg/mL (≈ 0.553 µM); in test [5] it was 0.4 µg/mL (≈ 1.11 µM).

For the compound `Nc1c(F)c(N2CCCC(N)C2)c(F)c2c1c(=O)c(C(=O)O)cn2C1CC1` (configuration not stated), the IC50 in the test with V79 was 19 µg/mL (≈ 50.2 µM).

With `COc1c(N2CCCC(N)C2)c(F)cc2c(=O)c(C(=O)O)cn(C3CC3)c12` (configuration not stated), the minimal inhibitory concentration (MIC) in the test with Clostridium perfringens is 0.4 µg/mL (≈ 1.07 µM); against Enterococcus faecalis it was 0.025 µg/mL (≈ 0.0666 µM); against Clostridioides difficile, 0.8 µg/mL (≈ 2.13 µM); with Streptococcus pyogenes it was 0.013 µg/mL (≈ 0.0346 µM); against Staphylococcus aureus [1], 0.006 µg/mL (≈ 0.016 µM); with Escherichia coli [2], 0.1 µg/mL (≈ 0.266 µM). Besides, the minimum inhibitory concentration (MIC) against Klebsiella pneumoniae was determined as 0.2 µg/mL (≈ 0.533 µM); with Streptococcus pneumoniae it was 0.013 µg/mL (≈ 0.0346 µM); with Enterobacter cloacae, 0.1 µg/mL (≈ 0.266 µM); in the test with Escherichia coli [3], 0.05 µg/mL (≈ 0.133 µM); in the test on Pseudomonas aeruginosa, 1.6 µg/mL (≈ 4.26 µM); against Bacteroides fragilis it was 0.4 µg/mL (≈ 1.07 µM). Further, the MIC is 0.4 µg/mL (≈ 1.07 µM) against Providencia rettgeri, 0.05 µg/mL (≈ 0.133 µM) against Staphylococcus aureus [4], 0.2 µg/mL (≈ 0.533 µM) against Cutibacterium acnes and 0.8 µg/mL (≈ 2.13 µM) in test [5].

With `COc1c(N2CCN(C)CC2)c(F)cc2c(=O)c(C(=O)O)cn(C3CC3)c12`, the MIC against Clostridium perfringens was 0.2 µg/mL (≈ 0.533 µM); in the test on Enterococcus faecalis, 0.2 µg/mL (≈ 0.533 µM); in the test on Clostridioides difficile, 0.8 µg/mL (≈ 2.13 µM); in the test on Streptococcus pyogenes it was 0.1 µg/mL (≈ 0.266 µM); in the test on Staphylococcus aureus [1], 0.05 µg/mL (≈ 0.133 µM); with Escherichia coli [2] it was 0.1 µg/mL (≈ 0.266 µM). For the same compound, the MIC amounted to 0.2 µg/mL (≈ 0.533 µM) in the test with Klebsiella pneumoniae; 0.1 µg/mL (≈ 0.266 µM) against Streptococcus pneumoniae; 0.1 µg/mL (≈ 0.266 µM) in the test with Enterobacter cloacae; 0.1 µg/mL (≈ 0.266 µM) in the test on Escherichia coli [3]; 0.8 µg/mL (≈ 2.13 µM) with Pseudomonas aeruginosa; 0.2 µg/mL (≈ 0.533 µM) against Bacteroides fragilis. The minimum inhibitory concentration (MIC) against Providencia rettgeri was found to be 0.4 µg/mL (≈ 1.07 µM); against Staphylococcus aureus [4], 0.1 µg/mL (≈ 0.266 µM); in the test with Cutibacterium acnes, 0.4 µg/mL (≈ 1.07 µM); in [5] it was 1.6 µg/mL (≈ 4.26 µM).

Regarding `CCNCC1CCN(c2c(F)cc3c(=O)c(C(=O)O)cn(C4CC4)c3c2OC)C1` (configuration not stated), the MIC with Clostridium perfringens was found to be 0.05 µg/mL (≈ 0.124 µM); in the test on Enterococcus faecalis, 0.025 µg/mL (≈ 0.062 µM); in the test on Clostridioides difficile, 0.2 µg/mL (≈ 0.496 µM); against Streptococcus pyogenes it was 0.013 µg/mL (≈ 0.0322 µM); in the test on Staphylococcus aureus [1] it was 0.006 µg/mL (≈ 0.0149 µM); against Escherichia coli [2], 0.1 µg/mL (≈ 0.248 µM). The MIC in the test with Klebsiella pneumoniae is 0.2 µg/mL (≈ 0.496 µM); against Streptococcus pneumoniae, 0.013 µg/mL (≈ 0.0322 µM); against Enterobacter cloacae it was 0.1 µg/mL (≈ 0.248 µM); in the test with Escherichia coli [3], 0.05 µg/mL (≈ 0.124 µM); in the test on Pseudomonas aeruginosa it was 1.6 µg/mL (≈ 3.97 µM); with Bacteroides fragilis, 0.4 µg/mL (≈ 0.991 µM). Also, the MIC with Providencia rettgeri is 0.4 µg/mL (≈ 0.991 µM); with Staphylococcus aureus [4] it was 0.025 µg/mL (≈ 0.062 µM); in the test with Cutibacterium acnes, 0.4 µg/mL (≈ 0.991 µM); in test [5], 0.2 µg/mL (≈ 0.496 µM).

For the compound `COc1c(N2CCC(CN)C2)c(F)cc2c(=O)c(C(=O)O)cn(C3CC3)c12` (configuration not stated), the MIC against Clostridium perfringens came out at 0.1 µg/mL (≈ 0.266 µM); with Enterococcus faecalis, 0.013 µg/mL (≈ 0.0346 µM); with Clostridioides difficile, 0.2 µg/mL (≈ 0.533 µM); against Streptococcus pyogenes it was 0.003 µg/mL (≈ 0.00799 µM); against Staphylococcus aureus [1], 0.003 µg/mL (≈ 0.00799 µM); against Escherichia coli [2] it was 0.05 µg/mL (≈ 0.133 µM). The MIC is 0.1 µg/mL (≈ 0.266 µM) with Klebsiella pneumoniae; 0.003 µg/mL (≈ 0.00799 µM) against Streptococcus pneumoniae; 0.05 µg/mL (≈ 0.133 µM) against Enterobacter cloacae; 0.025 µg/mL (≈ 0.0666 µM) against Escherichia coli [3]; 0.8 µg/mL (≈ 2.13 µM) in the test with Pseudomonas aeruginosa; 0.2 µg/mL (≈ 0.533 µM) in the test with Bacteroides fragilis. For the same compound, the minimum inhibitory concentration (MIC) with Providencia rettgeri came to 0.1 µg/mL (≈ 0.266 µM); with Staphylococcus aureus [4] it was 0.025 µg/mL (≈ 0.0666 µM); in the test with Cutibacterium acnes, 0.2 µg/mL (≈ 0.533 µM); in test [5], 0.2 µg/mL (≈ 0.533 µM).

For `NC1CCCN(c2nc3c(cc2F)c(=O)c(C(=O)O)cn3C2CC2)C1` (configuration not stated), the MIC was 0.8 µg/mL (≈ 2.31 µM) against Clostridium perfringens; greater than 25 µg/mL against Clostridioides difficile; 25 µg/mL (≈ 72.2 µM) against Bacteroides fragilis; 6.3 µg/mL (≈ 18.2 µM) in the test with Cutibacterium acnes; 6.3 µg/mL (≈ 18.2 µM) in [5].

Take `CCOc1c(N2CCCC(N)C2)c(F)c(N)c2c(=O)c(C(=O)O)cn(C3CC3)c12` (configuration not stated): the minimum inhibitory concentration (MIC) against Clostridium perfringens is 0.4 µg/mL (≈ 0.989 µM); with Enterococcus faecalis, 0.1 µg/mL (≈ 0.247 µM); in the test with Clostridioides difficile it was 6.3 µg/mL (≈ 15.6 µM); with Streptococcus pyogenes, 0.05 µg/mL (≈ 0.124 µM); with Staphylococcus aureus [1], 0.013 µg/mL (≈ 0.0321 µM); in the test with Escherichia coli [2], 0.2 µg/mL (≈ 0.495 µM). The MIC is 0.4 µg/mL (≈ 0.989 µM) with Klebsiella pneumoniae; 0.025 µg/mL (≈ 0.0618 µM) in the test on Streptococcus pneumoniae; 0.2 µg/mL (≈ 0.495 µM) with Enterobacter cloacae; 0.1 µg/mL (≈ 0.247 µM) against Escherichia coli [3]; 3.1 µg/mL (≈ 7.66 µM) against Pseudomonas aeruginosa; 3.1 µg/mL (≈ 7.66 µM) against Bacteroides fragilis. For the same compound, the MIC against Providencia rettgeri amounted to 0.8 µg/mL (≈ 1.98 µM); in the test on Staphylococcus aureus [4] it was 0.05 µg/mL (≈ 0.124 µM); against Cutibacterium acnes, 3.1 µg/mL (≈ 7.66 µM); in test [5], 0.8 µg/mL (≈ 1.98 µM).

The values are drawn from ChEMBL document CHEMBL1128719, “The synthesis, structure-activity, and structure-side effect relationships of a series of 8-alkoxy- and 5-amino-8-alkoxyquinolone antibacterial agents” (J Med Chem, 1995).
